Values joined by “and” are separate entries in the source; they are usually repeats but may differ in a detail not shown here. Equal entries are not always repeated.
Tested on: HEK-293T
Assay: Multiplex assay against HEK293T
Assay type: toxicity, cell-based
Settings: human
Summary of the method: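 Cells were classed with CellPathfinder machine-learning gating, first as Hoechst high-intensity objects or normal cells, then (normal cells) as healthy, pyknosed or fragmented nuclei, and finally (pyknosed cells) as mitotic or apoptotic. Staining of live cells at seeding used Hoechst33342, BioTracker Green Microtubule Cytoskeleton Dye, MitoTracker Red and Annexin V Alexa Fluor 680, with imaging on a CQ1 microscope at 37°C and 5% CO2 after compound addition. Tubulin, mitochondrial-mass and membrane-permeability phenotypes are per cents of healthy-nucleus cells.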

[1] = 12 h, 1 µM, compound concentration 1 uM
[2] = 12 h, 10 µM, compound concentration 10 uM
[3] = 24 h, 1 µM, compound concentration 1 uM
[4] = 24 h, 10 µM, compound concentration 10 uM
[5] = 48 h, 1 µM, compound concentration 1 uM
[6] = 48 h, 10 µM, compound concentration 10 uM

Cc1[nH]nc2ccc(-c3cncc(OCC(N)Cc4c[nH]c5ccccc45)c3)cc12 (stereo not drawn)
Population Apoptotic (%) [1]: 14.46% and 12.06% | Population Fragmented Nuclei (%) [1]: 1.15% and 2.53% | Population Hoechst High Intensity Objects (%) [1]: 0.86% and 0% | Population Membrane Permeable-Phenotype (%) [1]: 1.98% and 0% | Population Mitotic Cells (%) [1]: 85.54% and 87.94% | Population Normal (%) [1]: 99.14% and 100% | Population Pyknosed Nuclei (%) [1]: 69.74% and 89.24% | Total Cell Count [1]: 350 and 158 | Population Apoptotic (%) [2]: 26.81% and 37.12% | Population Fragmented Nuclei (%) [2]: 0.85% and 0% | Population Healthy Nuclei (%) [2]: 5.1% and 3.65% | Population Hoechst High Intensity Objects (%) [2]: 0.28% and 0% | Population Membrane Permeable-Phenotype (%) [2]: 0% | Population Mitochondria Different-Phenotype (%) [2]: 16.67% and 0% | Population Mitotic Cells (%) [2]: 73.19% and 62.88% | Population Normal (%) [2]: 99.72% and 100% | Population Pyknosed Nuclei (%) [2]: 94.05% and 96.35% | Total Cell Count [2]: 354 and 137 | Population Apoptotic (%) [3]: 39.92% and 29.58% | Population Fragmented Nuclei (%) [3]: 0.63% and 1.97% | Population Hoechst High Intensity Objects (%) [3]: 0.62% and 0% | Population Membrane Permeable-Phenotype (%) [3]: 1.59% and 0% | Population Mitochondria Different-Phenotype (%) [3]: 34.92% and 28.57% | Population Mitotic Cells (%) [3]: 60.08% and 70.42% | Population Normal (%) [3]: 99.38% and 100% | Population Pyknosed Nuclei (%) [3]: 79.56% and 93.42% | Total Cell Count [3]: 320 and 152 | Population Apoptotic (%) [4]: 80.3% and 96.64% | Population Fragmented Nuclei (%) [4]: 0.86% and 2.34% | Population Healthy Nuclei (%) [4]: 3.15% and 4.69% | Population Hoechst High Intensity Objects (%) [4]: 0.85% and 0% | Population Membrane Permeable-Phenotype (%) [4]: 0% and 16.67% | Population Mitochondria Different-Phenotype (%) [4]: 72.73% and 33.33% | Population Normal (%) [4]: 99.15% and 100% | Population Pyknosed Nuclei (%) [4]: 95.99% and 92.97% | Population Tubulin-Different-Phenotype (%) [4]: 72.73% and 33.33% | Total Cell Count [4]: 352 and 128 | Population Apoptotic (%) [5]: 57.46% and 49.23% | Population Fragmented Nuclei (%) [5]: 2.33% and 1.39% | Population Healthy Nuclei (%) [5]: 21.93% and 8.33% | Population Hoechst High Intensity Objects (%) [5]: 0.33% and 0.69% | Population Membrane Permeable-Phenotype (%) [5]: 0% | Population Mitochondria Different-Phenotype (%) [5]: 86.36% and 58.33% | Population Mitotic Cells (%) [5]: 42.54% and 50.77% | Population Normal (%) [5]: 99.67% and 99.31% | Population Pyknosed Nuclei (%) [5]: 75.75% and 90.28% | Total Cell Count [5]: 302 and 145 | Population Apoptotic (%) [6]: 80.14% and 100% | Population Fragmented Nuclei (%) [6]: 0.68% and 1.68% | Population Healthy Nuclei (%) [6]: 3.73% and 4.2% | Population Hoechst High Intensity Objects (%) [6]: 3.91% and 0% | Population Membrane Permeable-Phenotype (%) [6]: 9.09% and 0% | Population Mitochondria Different-Phenotype (%) [6]: 54.55% and 40% | Population Mitotic Cells (%) [6]: 19.86% and 0% | Population Normal (%) [6]: 96.09% and 100% | Population Pyknosed Nuclei (%) [6]: 95.59% and 94.12% | Population Tubulin-Different-Phenotype (%) [6]: 45.45% and 40% | Total Cell Count [6]: 307 and 119

O=C(NCc1cccc(O)c1)Nc1nc(-c2ccncc2)cs1
Population Apoptotic (%) [1]: 7.14% and 10.34% | Population Fragmented Nuclei (%) [1]: 2.92% and 3.91% | Population Healthy Nuclei (%) [1]: 52.8% and 28.12% | Population Hoechst High Intensity Objects (%) [1]: 0.24% and 0% | Population Membrane Permeable-Phenotype (%) [1]: 0.92% and 0% | Population Mitochondria Different-Phenotype (%) [1]: 22.12% and 19.44% | Population Mitotic Cells (%) [1]: 92.86% and 89.66% | Population Normal (%) [1]: 99.76% and 100% | Population Pyknosed Nuclei (%) [1]: 44.28% and 67.97% | Population Apoptotic (%) [2]: 7.43% and 12.61% | Population Fragmented Nuclei (%) [2]: 2.74% and 5.1% | Population Healthy Nuclei (%) [2]: 52.13% and 34.18% | Population Hoechst High Intensity Objects (%) [2]: 0% | Population Membrane Permeable-Phenotype (%) [2]: 4.09% and 0% | Population Mitochondria Different-Phenotype (%) [2]: 19.88% and 13.43% | Population Mitotic Cells (%) [2]: 92.57% and 87.39% | Population Normal (%) [2]: 100% | Population Pyknosed Nuclei (%) [2]: 45.12% and 60.71% | Total Cell Count [2]: 328 and 196 | Population Apoptotic (%) [3]: 13.54% and 22% | Population Fragmented Nuclei (%) [3]: 2.1% and 4.17% | Population Healthy Nuclei (%) [3]: 77.73% and 54.17% | Population Hoechst High Intensity Objects (%) [3]: 0% | Population Membrane Permeable-Phenotype (%) [3]: 0.54% and 0% | Population Mitochondria Different-Phenotype (%) [3]: 3.78% and 6.15% | Population Mitotic Cells (%) [3]: 86.46% and 78% | Population Normal (%) [3]: 100% | Population Pyknosed Nuclei (%) [3]: 20.17% and 41.67% | Population Tubulin-Different-Phenotype (%) [3]: 3.51% and 9.23% | Population Apoptotic (%) [4]: 12.64% and 13.27% | Population Fragmented Nuclei (%) [4]: 3.74% | Population Healthy Nuclei (%) [4]: 72.99% and 50.47% | Population Hoechst High Intensity Objects (%) [4]: 0% and 0.93% | Population Membrane Permeable-Phenotype (%) [4]: 1.1% and 0% | Population Mitochondria Different-Phenotype (%) [4]: 5.86% and 10.19% | Population Mitotic Cells (%) [4]: 87.36% and 86.73% | Population Normal (%) [4]: 100% and 99.07% | Population Pyknosed Nuclei (%) [4]: 23.26% and 45.79% | Population Tubulin-Different-Phenotype (%) [4]: 5.86% and 3.7% | Total Cell Count [4]: 374 and 216 | Population Apoptotic (%) [5]: 17.39% and 25% | Population Fragmented Nuclei (%) [5]: 2.27% and 10.14% | Population Healthy Nuclei (%) [5]: 86.57% and 68.24% | Population Hoechst High Intensity Objects (%) [5]: 0.16% and 0.67% | Population Membrane Permeable-Phenotype (%) [5]: 5.42% and 4.95% | Population Mitochondria Different-Phenotype (%) [5]: 14.95% and 15.84% | Population Mitotic Cells (%) [5]: 82.61% and 75% | Population Normal (%) [5]: 99.84% and 99.33% | Population Pyknosed Nuclei (%) [5]: 11.17% and 21.62% | Population Apoptotic (%) [6]: 22.81% and 34.48% | Population Fragmented Nuclei (%) [6]: 4.16% and 5.49% | Population Healthy Nuclei (%) [6]: 85.07% and 70.04% | Population Hoechst High Intensity Objects (%) [6]: 0.19% and 0% | Population Membrane Permeable-Phenotype (%) [6]: 4% and 0.6% | Population Mitochondria Different-Phenotype (%) [6]: 19.78% and 24.1% | Population Mitotic Cells (%) [6]: 77.19% and 65.52% | Population Normal (%) [6]: 99.81% and 100% | Population Pyknosed Nuclei (%) [6]: 10.78% and 24.47% | Population Tubulin-Different-Phenotype (%) [6]: 0.89% and 5.42% | Total Cell Count [6]: 530 and 237
